Assay outcomes as filed in PubChem.
S100A4 inh HTS – blocks human S100A4 binding to myosin IIA peptide; AID 652163; inhibition, % at 10.7 µM; S100A4/TAMRA-MyoIIA peptide fluorescence polarization; P26447; actives 0.14% (n = 360,000);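 active means mean inhibition of at least 70% across replicates, with every replicate also reaching that level; inconclusive means mean inhibition reaches 70% but some replicates fall short; inactive means mean inhibition below 70%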
Target sequence (P26447 whole entry, looked up): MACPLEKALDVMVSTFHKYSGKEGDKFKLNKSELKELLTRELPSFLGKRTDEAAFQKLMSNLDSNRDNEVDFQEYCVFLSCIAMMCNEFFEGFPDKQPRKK
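Material: S100A4 monomer protein | Medium: HEPES pH 7.2 with CaCl2, KCl, NaCl, DTT, Triton | Reagent: Labelled myosin peptide probe, 5 nM | Doses: One dose per compound | Times: 5 min incubation before reading | Benchmarks: Neutral control DMSO, positive control TFP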
Statin myotox sup – suppressors of simvastatin-induced myotoxicity in C2C12 myotubes; ATP luminescence, 48 h; scaled: DMSO 0, geranylgeraniol control 100; rescue of ATP level, % at 7.49 µM; actives 0.78% (n = 330,000); AID 602340;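 active means mean ATP rescue above about 67%, or every replicate alone reaching that limit, limit read from the data, passing the limit was not always enough; inconclusive means no clear call, values can overlap the other calls; inactive means mean under the limit and some replicate under it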;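 further: myotubes were challenged with 10 µM simvastatin during compound exposure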
rRNA inh HTS – selective bacterial rRNA inhibition in E. coli | E. coli WT GFP vs humanized-ribosome RFP mutants, fluorescence, 24 h; stronger effect = lower value; DMSO median 0, no signal -100 | GFP signal change (wild-type ribosome), % (no concentration beside the values) | actives 1.6% (n = 350,000);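 active means significant combined selectivity score with lowered wild-type GFP, culture density cut under 30%, mutant RFP and density less affected; inactive means any of these conditions unmet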
SIRT5 block – inhibitors of human sirtuin-5 desuccinylase | Purified SirT5, succinyl-peptide AMC, trypsin-coupled fluorescence | inhibition, % at 15 µM | actives 1.1% (n = 330,000) | AID 652115; in the data active means inhibition above about 15%; inconclusive means no clear call, values can overlap the other calls
Target sequence (Q9NXA8 whole entry, looked up): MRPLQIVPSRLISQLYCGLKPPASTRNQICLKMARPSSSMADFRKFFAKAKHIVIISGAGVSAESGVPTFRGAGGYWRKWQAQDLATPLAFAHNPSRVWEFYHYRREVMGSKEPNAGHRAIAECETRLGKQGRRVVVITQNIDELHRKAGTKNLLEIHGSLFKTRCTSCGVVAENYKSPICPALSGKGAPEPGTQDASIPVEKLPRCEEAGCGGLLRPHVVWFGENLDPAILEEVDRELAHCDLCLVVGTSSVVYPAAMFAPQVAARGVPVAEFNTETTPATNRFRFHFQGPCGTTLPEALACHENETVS
PGC1a acetyl inh – lowers PGC1a acetylation signal in U2OS cells | AlphaScreen anti-acetyl-lysine; with virally co-expressed GCN5 acetyltransferase | actives 0.17% (n = 350,000) | inhibition, % at 15.6 µM;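 active means every replicate shows inhibition of at least 40%; inconclusive means mean inhibition at least 40% but some replicate below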;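 further: 0% = neutral control wells and 100% = positive control wells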
Cneo AK release – causes C. neoformans cell lysis; adenylate kinase release luminescence, 4 h; normalised: neutral wells 0, clomiphene wells 100; lysis activity, % at 15 µM; actives 0.2% (n = 360,000);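 active means mean lysis activity across replicates of at least 80%, whatever share of replicates individually reach that level; inactive means mean lysis activity below 80%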
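Assay system: C. neoformans cells. Amount: yeast cell density of 5 × 10^6 cells/mL. Technique: AK luminescence. Buffer or medium: YPD. Times: static 4 h at 37 °C with compound, 1 h detection. Dosing: single-point compound dose. Read-out: lysis from increased AK signal.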
AID977621 – wild-type E. coli growth inhibition versus H69 humanized strain – H69 mutant RFP, wild-type GFP, cherry-pick, dose response; shares compounds with rRNA inh HTS; 1,900 tested, under 10 active; fluorescence, 24 h; activity change, negative = inhibition at 50 µM;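 active means Wild-type ribosome reporter drop at least double the humanized mutant ribosome reporter drop, growth loss under a set limit; inconclusive means no clear call, values can overlap the other calls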;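 further: wild-type GFP and H69 mutant RFP strains grown together 50/50 in each well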
AID977628 – E. coli growth inhibition, wild-type GFP versus h24 humanized RFP strain, dose response, h24 mutant RFP vs wild-type GFP, cherry-pick. shares compounds with rRNA inh HTS. E. coli WT GFP strain growth, fluorescence, 24 h. activity change, negative = inhibition at 50 µM. 1,900 tested, under 10 active. AID 977628;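 active means compound lowering the normal-ribosome reporter at least twice as much as the humanized-ribosome reporter, growth loss under a set limit; inconclusive means no clear call, values can overlap the other calls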;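 further: wild-type GFP and h24 humanized RFP strains co-cultured 1 to 1 per well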
Starred values were filed as active, the others as inactive; ? = inconclusive; / = no result given. An excerpt weighted towards active compounds, which were near 3% of everything screened.

SMILES	S100A4 inh HTS	Statin myotox sup	rRNA inh HTS	SIRT5 block	PGC1a acetyl inh	Cneo AK release	AID977621	AID977628
Nc1ccc2nc(-c3ccc(Cl)cc3)[nH]c2c1	-12.8	-12.0	-17.1*	-0.9	-14.6	-1.2	/	-8.79
COCCNC(=O)CCSCc1ccccc1F	/	1.4	/	/	-0.5	0.2	/	/
COc1ccccc1-c1noc2ncnc(Nc3cccc(C)c3C)c12	2.8	-1.7	-16.5*	/	-2.2	-2.4	-16.4	-15.2
Cc1sc(C(=O)Nc2ccc3ccccc3c2)cc1CC(=O)O	8.2	1.2	-31.2*	0.8	13.8	-2.5	/	-5.1
O=C(O)c1cccnc1SCc1ccccc1Cl	-5.5	9.5	-21.6*	-2.1	/	0.2	-9.83	/
CS(=O)(=O)N(CC(=O)N1CCc2ccccc2C1)c1cccc(Br)c1	-2.0	3.8	-22.6*	-3.9	-8.0	0.5	-7.29	?
CN(C)CC(=O)Nc1ccc2c(c1)[C@H]1C[C@H](CC(=O)NCCN3CCCCC3)O[C@H](CO)[C@H]1O2	-4.2	-9.9	4.1	-4.4	13.4	-2.2	/	/
CS(=O)(=O)Nc1ccccc1C(=O)NCCSc1ccccc1	0.0	2.3	-22.2*	-3.9	-6.6	-3.4	1.26	-8.11
Nc1ccc(C(=O)OCCc2ccccc2)cc1	-0.6	-4.7	-30.4*	/	10.6	-13.4	-8.98	-4.72
COC(=O)C1=C(O)/C(=C/c2ccc(OCC(=O)Nc3ccc(OC)cc3)cc2)N=C1C	8.0	2.6	7.0	/	8.4	1.3	/	/
O=S(=O)(c1ccc(F)cc1)N1CCc2ccccc21	-89.7	-32.3	2.4	1.8	9.4	-0.9	/	/
CCN(C(=O)c1ccnc(C(C)(C)C)c1)c1ccccc1	-1.0	-20.9	-34.1*	0.3	6.7	/	/	?
CC1(C)CC(=O)c2cnc(N3CCc4ccccc43)nc2C1	-6.8	/	-34.2*	-3.1	-9.2	/	-2.73	/
CNC[C@H]1Oc2ccc(NS(=O)(=O)c3ccc(Cl)cc3)cc2C(=O)N([C@H](C)CO)C[C@@H]1C	-2.3	3.1	7.6	0.8	2.7	-41.1	/	/
CCOc1ccc(CN(C)C(=O)c2ccc(NS(=O)(=O)c3ccc4[nH]c(=O)[nH]c4c3)cc2)cc1	0.2	6.3	-17.0*	-0.5	3.5	-3.0	-24.7	?
O=S1(=O)N[C@H](Cc2ccccc2)COc2cc(N3CCSCC3)ccc21	-3.4	/	-16.5*	-1.3	/	/	-0.847	-10.2
CS(=O)(=O)N1CCN(C(=O)c2c(F)cccc2F)CC1	/	19.9	/	/	8.0	/	/	/
O=C(C[C@@H]1C[C@@H]2c3cc(NC(=O)C4CCOCC4)ccc3O[C@@H]2[C@@H](CO)O1)NCCc1ccccc1	-11.5	2.2	0.0	1.3	5.4	-7.0	/	/
C[C@@H]1CN([C@H](C)CO)C(=O)c2cc(NC(=O)Cn3cnnn3)ccc2O[C@H]1CN(C)C(=O)Nc1ccccc1	0.7	/	3.7	3.5	0.6	2.6	/	/
CC(C)C#Cc1cnc2c(c1)C(=O)N([C@H](C)CO)C[C@H](C)[C@@H](CN(C)C(=O)C1CCC1)O2	0.7	9.9	6.7	1.0	-26.5	18.4	/	/
Cc1noc(C)c1S(=O)(=O)N(Cc1ccccc1)C(C)C	-2.1	/	-18.9*	-5.4	-13.9	-0.3	2.39	-6.83
CC(=O)N1CC(=O)N2[C@H](C1)[C@H](c1ccc(-c3ccncc3)cc1)[C@@H]2CO	1.8	/	1.3	2.4	0.5	/	/	/
O=C(N[C@@H]1CC[C@H](CCNS(=O)(=O)c2ccc(Cl)cc2)O[C@H]1CO)c1cnccn1	3.4	7.8	2.2	-6.4	4.6	1.0	/	/
COc1ccc2c3c([nH]c2c1)[C@@H](CO)N(C(=O)CN(C)C)CC31CCN(Cc2ccccc2Cl)CC1	12.9	/	3.6	6.2	-43.5	/	/	/
Cc1ccc(NCC(=O)c2ccc(C)cc2)cc1	10.1	-32.0	-18.0*	-4.1	2.8	2.2	-10.4	-2.95
SMILES	S100A4 inh HTS	Statin myotox sup	rRNA inh HTS	SIRT5 block	PGC1a acetyl inh	Cneo AK release	AID977621	AID977628
Cc1c(CCOC(=O)C23CC4CC(CC(C4)C2)C3)sc[n+]1Cc1ccccc1	6.6	5.6	-27.2*	-4.9	/	1.0	-1.89	2.81
Cc1noc(C)c1NC(=O)Nc1ccc2c(c1)C(=O)N([C@H](C)CO)C[C@H](C)[C@H](CN(C)Cc1ccc(C(F)(F)F)cc1)OCCCC[C@@H](C)O2	-24.0	/	0.6	0.0	0.6	-0.1	/	/
COc1cc(OC)c(-c2nc3c[n+](CC(=O)c4ccccc4)ccc3n2C)cc1OC	/	-0.2	/	/	0.7	0.4	/	/
O=C(Nc1cc(S(=O)(=O)N2CCOCC2)ccc1N1CCOCC1)c1ccc([N+](=O)[O-])s1	0.5	2.3	-18.0*	7.1	5.9	-0.4	?	-1.88
CO[C@@H]1CN(C)C(=O)c2ccc(NC(=O)Nc3ccc4c(c3)OCO4)cc2OC[C@H](C)NC[C@H]1C	17.0	-5.3	8.2	-1.4	-2.2	-4.4	/	/
COc1cccc(S(=O)(=O)N[C@H]2CC[C@@H](CCNC(=O)Cc3ccncc3)O[C@H]2CO)c1	19.1	-6.9	0.5	3.9	3.5	0.2	/	/
CNC[C@@H]1Oc2ccc(NS(=O)(=O)c3cccs3)cc2C(=O)N([C@H](C)CO)C[C@@H]1C	-8.3	11.7	1.1	5.2	-1.9	-13.4	/	/
COc1ccc(S(=O)(=O)N(C)C[C@@H]2OCCCC[C@H](C)Oc3ccc(NC(=O)CCC(F)(F)F)cc3C(=O)N([C@@H](C)CO)C[C@@H]2C)cc1	-3.2	/	-1.3	3.1	-27.0	-2.2	/	/
CC(C)(C)c1ccc2c(c1)C(c1ccc3c(c1)OCO3)CC(=O)O2 (stereo not drawn)	-1.9	0.9	-24.9*	4.3	12.5	6.6	-3.71	/
c1ccc2c(c1)Nc1cc3ccccc3cc1S2	1.2	/	-21.0*	0.3	8.0	/	-5.29	-7.62
C[C@@H]1CN([C@H](C)CO)C(=O)Cc2cc(NC(=O)C3CC3)ccc2O[C@H]1CN(C)Cc1ccccc1	-18.4	5.4	2.1	-6.6	/	-4.2	/	/
Cc1ccc(C(=O)NC(=O)CSc2nncn2C)cc1	2.4	-0.3	7.9	-3.1	/	4.2	/	/
